Test [1] deals with Metabotropic glutamate receptor 5 (Homo sapiens, UniProt P41594). Kind of test: Negative allosteric modulation of mGlu5 receptor (unknown origin).
In test [2] the target is Metabotropic glutamate receptor 5 (Rattus norvegicus, UniProt P31424). Kind of test: Negative allosteric modulation of rat N-terminal HA-tagged mGlu5 receptor expressed in HEK293 cells co-expressing N-terminal HA-tagged EAAC1 assessed as inhibition of quisqualate-induced inositol phosphate accumulation after 30 mins by HTRF assay. The format is functional, cell-based. Put shortly:
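Rat mGlu5 (N-terminal HA tag) and EAAC1 were co-transfected into HEK293 cells by electroporation and seeded at 1.5 × 10^5 cells/well. Medium was changed to glutamate-free DMEM at least 4 h before the run. Next day, cells got 100 nM quisqualate plus compound for 30 min at 37°C, 5% CO2, then were washed once. IP accumulation was read by IP-One HTRF. Dose-response used ≥3 independent replicates.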

The target in test [3] is Metabotropic glutamate receptor 5 (Rattus norvegicus) (UniProt P31424). Kind of test: Negative allosteric modulation of rat N-terminal HA-tagged mGlu5 receptor expressed in HEK293 cells co-expressing N-terminal HA-tagged EAAC1 assessed as inhibition of quisqualate-induced inositol phosphate accumulation by measuring difference in efficacy between dark condition and violet light illumination after 30 mins by HTRF assay. The format is functional, cell-based. Set-up: scale not given: the % may be the effect or the level left. Put shortly: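 Quisqualate (100 nM) and compound were applied for 30 min at 37°C to HEK293 cells expressing rat HA-mGlu5 and EAAC1. Wells sat over an LED plate 2–3 cm away: foil-covered wells stayed dark, the rest got continuous 380 nm light. Cells were washed once before lysis, then IP-One HTRF was read. Value is the efficacy difference (%), dark minus violet.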
Sequence of Metabotropic glutamate receptor 5 (Rattus norvegicus) (P31424 21-1203 limits assumed): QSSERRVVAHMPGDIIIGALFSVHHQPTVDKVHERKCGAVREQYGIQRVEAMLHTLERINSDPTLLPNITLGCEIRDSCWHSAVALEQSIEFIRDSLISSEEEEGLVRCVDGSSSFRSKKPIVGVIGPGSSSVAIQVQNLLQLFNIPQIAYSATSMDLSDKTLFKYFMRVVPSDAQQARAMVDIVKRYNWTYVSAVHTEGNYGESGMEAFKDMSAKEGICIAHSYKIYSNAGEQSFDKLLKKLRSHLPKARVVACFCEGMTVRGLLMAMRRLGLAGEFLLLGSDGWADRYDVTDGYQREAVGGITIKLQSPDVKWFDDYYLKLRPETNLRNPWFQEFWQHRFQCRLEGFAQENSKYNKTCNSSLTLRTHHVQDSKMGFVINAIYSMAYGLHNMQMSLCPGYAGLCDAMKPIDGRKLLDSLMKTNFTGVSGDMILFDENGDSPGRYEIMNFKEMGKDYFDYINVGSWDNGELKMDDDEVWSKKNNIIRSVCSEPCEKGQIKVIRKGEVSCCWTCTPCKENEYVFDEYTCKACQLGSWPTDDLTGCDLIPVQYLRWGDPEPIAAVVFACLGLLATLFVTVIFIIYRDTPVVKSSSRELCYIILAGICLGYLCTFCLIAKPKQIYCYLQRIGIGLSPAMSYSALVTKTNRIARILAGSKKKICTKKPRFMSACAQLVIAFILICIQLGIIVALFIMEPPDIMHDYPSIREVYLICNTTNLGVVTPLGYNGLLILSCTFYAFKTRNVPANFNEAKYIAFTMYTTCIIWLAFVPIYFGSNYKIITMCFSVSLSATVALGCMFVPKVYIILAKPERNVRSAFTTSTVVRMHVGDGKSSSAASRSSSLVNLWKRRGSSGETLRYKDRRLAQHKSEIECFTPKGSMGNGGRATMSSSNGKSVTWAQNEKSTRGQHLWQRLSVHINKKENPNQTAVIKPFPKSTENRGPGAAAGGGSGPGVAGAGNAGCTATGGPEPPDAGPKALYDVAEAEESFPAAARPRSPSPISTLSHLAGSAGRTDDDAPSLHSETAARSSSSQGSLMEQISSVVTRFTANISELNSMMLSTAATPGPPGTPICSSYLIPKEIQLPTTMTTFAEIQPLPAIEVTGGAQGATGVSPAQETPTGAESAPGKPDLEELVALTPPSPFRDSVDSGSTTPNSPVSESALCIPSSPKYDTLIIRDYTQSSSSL

For test [4] the target is unchanged. Kind of test: Negative allosteric modulation of rat N-terminal HA-tagged mGlu5 receptor expressed in HEK293 cells co-expressing N-terminal HA-tagged EAAC1 assessed as inhibition of quisqualate-induced inositol phosphate accumulation after 30 mins by HTRF assay relative to fenobam. It counts as functional, cell-based. Put shortly:
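Dose-response was run in HEK293 cells expressing rat HA-mGlu5 and EAAC1, under 100 nM quisqualate with compound for 30 min at 37°C, in dark conditions. IP-One HTRF read-out. Efficacy was taken from the bottom of the dose-response curve and normalised between 0% and 100% of the fenobam response.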

The target is the same in test [5]. Kind of test: Ratio of IC50 for negative allosteric modulation of rat N-terminal HA-tagged mGlu5 receptor expressed in HEK293 cells under dark condition to IC50 for negative allosteric modulation of rat N-terminal HA-tagged mGlu5 receptor expressed in HEK293 cells under violet light illumination. The format is cell-based. Put shortly:
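HEK293 cells expressing rat HA-mGlu5 and EAAC1 were stimulated with 100 nM quisqualate plus compound for 30 min at 37°C. Part of each plate was kept dark under foil; the rest was lit continuously at 380 nm from an LED plate. After a single wash, IP was measured by HTRF. Value is IC50 (dark) divided by IC50 (violet). Curves used ≥3 independent replicates.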

Sequence of Metabotropic glutamate receptor 5 (Rattus norvegicus, UniProt P31424) (P31424 whole entry): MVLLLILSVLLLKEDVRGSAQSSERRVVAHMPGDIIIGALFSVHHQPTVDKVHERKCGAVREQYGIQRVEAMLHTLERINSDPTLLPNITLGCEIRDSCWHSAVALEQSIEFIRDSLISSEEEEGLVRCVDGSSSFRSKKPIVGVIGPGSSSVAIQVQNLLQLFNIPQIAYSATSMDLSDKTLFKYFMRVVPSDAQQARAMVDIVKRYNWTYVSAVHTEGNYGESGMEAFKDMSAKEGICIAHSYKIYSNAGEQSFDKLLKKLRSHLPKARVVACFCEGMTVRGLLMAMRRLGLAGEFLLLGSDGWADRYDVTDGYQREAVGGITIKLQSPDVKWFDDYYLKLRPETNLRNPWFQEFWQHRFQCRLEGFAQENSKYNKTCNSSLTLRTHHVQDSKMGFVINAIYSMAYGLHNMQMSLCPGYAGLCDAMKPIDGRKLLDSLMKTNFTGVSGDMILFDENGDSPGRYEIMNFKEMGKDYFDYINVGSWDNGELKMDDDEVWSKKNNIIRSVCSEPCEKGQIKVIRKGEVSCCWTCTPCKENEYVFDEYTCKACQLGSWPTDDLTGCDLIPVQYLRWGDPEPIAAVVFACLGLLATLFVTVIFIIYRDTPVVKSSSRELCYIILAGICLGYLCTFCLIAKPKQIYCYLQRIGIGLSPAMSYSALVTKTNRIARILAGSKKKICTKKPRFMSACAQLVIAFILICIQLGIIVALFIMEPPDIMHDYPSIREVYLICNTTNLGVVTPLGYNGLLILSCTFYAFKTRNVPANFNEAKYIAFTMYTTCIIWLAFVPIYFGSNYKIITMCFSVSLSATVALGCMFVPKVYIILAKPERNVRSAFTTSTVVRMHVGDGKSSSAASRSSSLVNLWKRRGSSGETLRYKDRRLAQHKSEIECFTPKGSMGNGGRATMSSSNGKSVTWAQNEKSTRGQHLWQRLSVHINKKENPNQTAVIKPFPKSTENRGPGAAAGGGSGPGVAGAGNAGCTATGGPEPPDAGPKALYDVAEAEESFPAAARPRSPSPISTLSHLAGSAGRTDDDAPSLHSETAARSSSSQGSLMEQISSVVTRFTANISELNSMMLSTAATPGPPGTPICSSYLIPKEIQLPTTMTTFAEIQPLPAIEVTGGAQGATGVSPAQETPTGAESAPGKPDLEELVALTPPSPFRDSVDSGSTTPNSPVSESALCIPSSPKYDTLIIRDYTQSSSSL
Sequence of Metabotropic glutamate receptor 5 (Homo sapiens, UniProt P41594) (P41594 whole entry): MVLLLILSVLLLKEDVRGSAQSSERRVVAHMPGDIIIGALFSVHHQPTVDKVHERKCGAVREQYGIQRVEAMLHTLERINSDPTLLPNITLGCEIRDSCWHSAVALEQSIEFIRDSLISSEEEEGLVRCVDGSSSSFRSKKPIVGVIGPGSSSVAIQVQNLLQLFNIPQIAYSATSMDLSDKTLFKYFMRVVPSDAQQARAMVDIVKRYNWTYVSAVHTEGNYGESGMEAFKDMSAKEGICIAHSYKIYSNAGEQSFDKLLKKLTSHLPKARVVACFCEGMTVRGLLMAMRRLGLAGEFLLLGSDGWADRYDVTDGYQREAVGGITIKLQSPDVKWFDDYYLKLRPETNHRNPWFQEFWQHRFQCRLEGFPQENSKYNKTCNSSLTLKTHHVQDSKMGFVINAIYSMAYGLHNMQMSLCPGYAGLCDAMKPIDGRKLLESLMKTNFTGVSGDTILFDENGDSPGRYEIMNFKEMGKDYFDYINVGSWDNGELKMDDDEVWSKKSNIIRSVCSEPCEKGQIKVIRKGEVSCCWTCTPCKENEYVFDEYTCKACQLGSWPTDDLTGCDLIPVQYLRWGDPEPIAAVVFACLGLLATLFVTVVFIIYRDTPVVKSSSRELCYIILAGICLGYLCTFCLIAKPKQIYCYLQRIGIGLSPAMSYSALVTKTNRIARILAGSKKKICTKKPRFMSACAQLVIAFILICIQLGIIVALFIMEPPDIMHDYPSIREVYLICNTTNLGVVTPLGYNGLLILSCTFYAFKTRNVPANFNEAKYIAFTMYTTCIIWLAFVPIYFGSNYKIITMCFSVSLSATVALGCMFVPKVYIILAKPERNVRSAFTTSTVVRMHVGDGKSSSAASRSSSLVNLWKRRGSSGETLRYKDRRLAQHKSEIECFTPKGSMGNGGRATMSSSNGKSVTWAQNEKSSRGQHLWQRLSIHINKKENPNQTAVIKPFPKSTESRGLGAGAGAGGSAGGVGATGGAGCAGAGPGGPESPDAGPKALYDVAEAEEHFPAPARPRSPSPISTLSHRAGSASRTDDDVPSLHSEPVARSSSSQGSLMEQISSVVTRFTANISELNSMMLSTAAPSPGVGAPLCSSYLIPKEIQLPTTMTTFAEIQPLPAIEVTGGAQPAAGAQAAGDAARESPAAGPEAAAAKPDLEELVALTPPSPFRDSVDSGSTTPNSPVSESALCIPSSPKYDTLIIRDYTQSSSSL

In test [1], `Cc1cc(C)c(N)c(C#Cc2cccc(F)c2)n1` [RASEGLURANT] registered an IC50 of 0.017 µM.

`C(#Cc1ccccn1)c1cccc(/N=N/c2ccccn2)c1`: the IC50 in test [2] was 0.96 µM. Further, in test [3], the Activity stood at 9%. Besides, the Efficacy in test [4] came out at 115%. In addition, the Ratio IC50 in test [5] worked out at 1.3.

Consider `C(#Cc1ccccn1)c1cccc(C#Cc2ccccn2)c1`, for which, in test [2], the IC50 is 0.43 µM. The Efficacy in test [4] was 114%.

Turning to `C(#Cc1ccccn1)c1ccc(C#Cc2ccccn2)cc1`, the IC50 in test [2] was determined as 1.21 µM. Besides, the Efficacy in test [4] stood at 42%.

Regarding `c1ccc(/N=N/c2cccc(/N=N/c3ccccn3)c2)nc1`, the IC50 in test [2] was determined as 4.92 µM. Further, the Activity in test [3] came out at 15%. The Efficacy in test [4] worked out at 114%. Also, the Ratio IC50 in test [5] was found to be 2.2.

Consider `C(#Cc1ccccn1)c1ccc(/N=N\c2ccccn2)cc1`, for which the IC50 in test [2] worked out at 3.09 µM. Moreover, the Activity in test [3] stood at 15%. Further, the Efficacy in test [4] turned out to be 35%. The Ratio IC50 in test [5] was 2.9.

Turning to `c1ccc(/N=N/c2ccc(/N=N/c3ccccn3)cc2)nc1`, the IC50 in test [2] amounted to 6.13 µM. For the same compound, the Activity in test [3] was -1%. Also, the Efficacy in test [4] came out at 19%. For the same compound, the Ratio IC50 in test [5] amounted to 1.2.

Values taken from ChEMBL document CHEMBL3994627, “Positional isomers of bispyridine benzene derivatives induce efficacy changes on mGlu5 negative allosteric modulation” (Eur J Med Chem, 2017).
